Assay [1] has as its system Mycobacterium tuberculosis. Put plainly: Antitubercular activity against replicating form of Mycobacterium tuberculosis H37Rv ATCC 27294 after 7 days by microplate alamar blue assay. The assay is classed as functional. The conditions noted are these: 168 h. In outline: (§1)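 12.8 mM DMSO stocks; two-fold dilutions in Middlebrook 7H12 broth, final 128 to 0.5 µM. Inoculum 2 × 10⁵ cfu/mL, 37 °C. On day 7, Tween 80 plus Alamar Blue added; fluorescence read (ex 530/em 590 nm) after 16-24 h more. MIC = lowest concentration giving ≥90% fluorescence drop versus bacteria-only controls; mean of two runs. RMP and INH positive controls.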
For orientation: Resazurin is reduced to fluorescent resorufin, in cell work by metabolically active cells.

In assay [2] the test system is Mycobacterium tuberculosis. As to the kind of experiment: Antitubercular activity against non replicating persistent form of Mycobacterium tuberculosis H37Rv ATCC 27294 after 10 days by LORA. As to conditions: 240 h. It is filed as functional. The essentials:
(§2)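 Recombinant H37Rv (pFCA-luxAB, V. harveyi luciferase, acetamidase promoter), low-oxygen adapted in fermentor, washed in PBS, stored at -80 °C. About 10⁵ cfu/mL of thawed cells exposed to two-fold serial dilutions in 7H12, 10 days anaerobic at 37 °C. Luminescence read after 28 h aerobic recovery (5% CO₂). MIC = lowest concentration preventing recovery (90% reduction versus untreated), read graphically.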

The next assay has as its system Vero. As to the kind of experiment: Cytotoxicity against african green monkey Vero cells after 72 hrs by Cell titer assay. It is filed as cell-based, Chlorocebus sabaeus. The essentials:
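Vero CCL-81 cells, log phase. Samples from 12.8 mM DMSO stocks in geometric 3-fold dilutions in MEM with 10% FBS, 25 mM HEPES, 0.2% NaHCO₃ and 2 mM glutamine; DMSO ≤1% v/v final. Run in duplicate, 72 h at 37 °C, 5% CO₂. Viability by CellTiter 96 aqueous assay, absorbance 490 nm; IC50 from curve fitting.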

The subject of assay [3] is Mycobacterium tuberculosis. Put plainly: Ratio of MIC for non replicating persistent form of Mycobacterium tuberculosis H37Rv ATCC 27294 by LORA to MIC for replicating form of Mycobacterium tuberculosis H37Rv ATCC 27294 by microplate alamar blue assay. It is filed as functional.
Assay [4] deals with Mycobacterium tuberculosis. As to the kind of experiment: Antitubercular activity against replicating form of Mycobacterium tuberculosis. The assay is classed as functional. The essentials: as §1
The subject of assay [5] is Mycobacterium tuberculosis. As to the kind of experiment: Antitubercular activity against non replicating persistent form of Mycobacterium tuberculosis. It is filed as functional. The essentials:
as §2

Assay [6] relates to Mycobacterium tuberculosis. As to the kind of experiment: Antitubercular activity against Mycobacterium tuberculosis. It is filed as functional. In outline: as §1
Setting [7] is: Chlorocebus sabaeus, Vero, 72 h.

≈ marks a conversion by molar mass, not a printed value. Bounds are passed on as bounds.

As a reminder, the MIC is the smallest concentration in the dilution series that meets the test's criterion for growth inhibition. The term IC50 denotes the concentration at which inhibition is half-maximal.

For the compound `CCOC(=O)c1cc(COc2cc(C(F)(F)F)nc3c(Cl)cccc23)on1`, the results for the MIC in assay [1] and in assay [2] were 62.9 µM (≈ 25.2 µg/mL) and 49.3 µM (≈ 19.8 µg/mL), respectively.

On to `CCOC(=O)c1cc(COc2cc(C(F)(F)F)nc3c(F)cccc23)on1`, for which the MIC in assay [1] was determined as 11.3 µM (≈ 4.34 µg/mL); in assay [2], 39 µM (≈ 15 µg/mL). In the assay on Vero (setting [7]), the IC50 is over 128 µM.

In the case of `CCOC(=O)c1cc(COc2cc(C(F)(F)F)nc3cc(Cl)cc(Cl)c23)on1`, the MIC in assay [1] was found to be 1.9 µM (≈ 0.827 µg/mL); in assay [2], 3.7 µM (≈ 1.61 µg/mL). Also, the IC50 in the assay with Vero (setting [7]) was over 128 µM.

As to `CCOC(=O)c1cc(COc2ccnc3cc(Cl)ccc23)on1`, the MIC in assay [1] was 3.8 µM (≈ 1.26 µg/mL); in assay [2] it was 99.7 µM (≈ 33.2 µg/mL). In the assay on Vero (setting [7]), the IC50 is over 128 µM. For the same compound, the Ratio in assay [3] was 25.

As for `CCOC(=O)c1cc(COc2ccnc3cc(C(F)(F)F)ccc23)on1`, the MIC turned out to be 3.3 µM (≈ 1.21 µg/mL) in assay [1] and 81.9 µM (≈ 30 µg/mL) in assay [2]. In addition, the Ratio in assay [3] worked out at 25.

With `CCOC(=O)c1cc(-c2cccc(Oc3cc(C(F)(F)F)nc4ccccc34)c2)on1`, the values for the MIC in assay [1] and in assay [2] were 0.95 µM (≈ 0.407 µg/mL) and 3.7 µM (≈ 1.58 µg/mL), respectively. The compound further registered an IC50 in the assay on Vero (setting [7]) of over 128 µM.

On to `CCOC(=O)c1cc(COc2cc(C(F)(F)F)nc3c(C(F)(F)F)cccc23)on1`, for which the minimal inhibitory concentration (MIC) in assay [4] stood at 0.9 µM (≈ 0.391 µg/mL); in assay [5], 12.2 µM (≈ 5.3 µg/mL); in assay [1] it was 0.9 µM (≈ 0.391 µg/mL); in assay [2] it was 12.2 µM (≈ 5.3 µg/mL). The same compound displayed an IC50 in the assay with Vero (setting [7]) of over 128 µM.

As for `CCOC(=O)c1cc(COc2ccnc3ccccc23)on1`, the MIC was 25.1 µM (≈ 7.49 µg/mL) in assay [1] and 13.2 µM (≈ 3.94 µg/mL) in assay [2]. Moreover, the IC50 in the assay with Vero (setting [7]) was over 128 µM.

In the case of `CCOC(=O)c1cc(COc2cc(C(F)(F)F)nc3c(C)cccc23)on1`, the MIC in assay [1] is 1.8 µM (≈ 0.685 µg/mL); in assay [2], 10.4 µM (≈ 3.96 µg/mL). The compound further returned an IC50 with Vero (setting [7]) of over 128 µM.

For `CCOC(=O)c1cc(COc2cc(C(F)(F)F)nc3c(C(F)(F)F)cc(OC)cc23)on1`, the lowest concentration to inhibit growth in assay [1] (MIC) was 66.1 µM (≈ 30.7 µg/mL). Besides, the IC50 with Vero (setting [7]) is over 128 µM.

`CCOC(=O)c1cc(COc2cc(C(=O)OCC)nc3ccccc23)on1`: the MIC was found to be 7.9 µM (≈ 2.93 µg/mL) in assay [1] and 15.7 µM (≈ 5.81 µg/mL) in assay [2]. The compound further returned an IC50 with Vero (setting [7]) of over 128 µM.

As to `CCOC(=O)c1cc(Cn2ccc(=O)c3ccc(C(F)(F)F)cc32)on1`, the MIC in assay [1] is over 128 µM.

For `CCOC(=O)c1cc(COc2cc(C(F)(F)F)nc3ccccc23)on1`, the MIC was 3.2 µM (≈ 1.17 µg/mL) in assay [1] and 25.1 µM (≈ 9.19 µg/mL) in assay [2]. In addition, the IC50 with Vero (setting [7]) was over 128 µM.

In assay [1], `CCOC(=O)c1cc(COc2cc(C(F)(F)F)nc3cccc(C(F)(F)F)c23)on1` had a minimum inhibitory concentration (MIC) of 3.8 µM (≈ 1.65 µg/mL). The same compound gave a half-maximal inhibitory concentration (IC50) with Vero (setting [7]) of over 128 µM.

Turning to `CCOC(=O)c1cc(COc2cc(C(F)(F)F)nc3cc(C(F)(F)F)cc(C(F)(F)F)c23)on1`, the MIC in assay [1] is 0.77 µM (≈ 0.387 µg/mL); in assay [2], 10 µM (≈ 5.02 µg/mL). In addition, in the assay with Vero (setting [7]), the IC50 is over 128 µM.

The compound `CCOC(=O)c1cc(COc2cc(C(F)(F)F)nc3c(C(F)(F)F)cccc23)no1` yielded a minimal inhibitory concentration (MIC) in assay [1] of 3.6 µM (≈ 1.56 µg/mL). For the same compound, the concentration for half-maximal inhibition (IC50) with Vero (setting [7]) is over 128 µM.

On to `CCOC(=O)c1nc(COc2cc(C(F)(F)F)nc3c(C(F)(F)F)cccc23)cs1`, for which the minimal inhibitory concentration (MIC) in assay [1] stood at 16.5 µM (≈ 7.43 µg/mL). For the same compound, the IC50 in the assay with Vero (setting [7]) is over 128 µM.

The compound `CCOC(=O)c1ccc(COc2cc(C(F)(F)F)nc3c(C(F)(F)F)cccc23)o1` registered an MIC in assay [1] of over 128 µM. Further, in the assay on Vero (setting [7]), it took 118 µM to reach half-maximal inhibition (IC50).

For the compound `CCC(=O)c1cc(COc2cc(C(F)(F)F)nc3c(C(F)(F)F)cccc23)on1`, the minimal inhibitory concentration (MIC) in assay [1] is 27.4 µM (≈ 11.5 µg/mL). Moreover, in the assay with Vero (setting [7]), 64.9 µM corresponded to half-maximal inhibition (IC50).

In turn, `CCOC(=O)c1ccc(COc2cc(C(F)(F)F)nc3c(C(F)(F)F)cccc23)cc1` had a minimal inhibitory concentration (MIC) in assay [1] of over 128 µM. In the assay with Vero (setting [7]), the concentration for half-maximal inhibition (IC50) was over 128 µM.

`O=[N+]([O-])c1ccc(COc2cc(C(F)(F)F)nc3c(C(F)(F)F)cccc23)o1`: the minimum inhibitory concentration (MIC) in assay [1] is 6.3 µM (≈ 2.56 µg/mL). Half-maximal inhibition in the assay with Vero (setting [7]) (IC50) was put at 15.4 µM.

On to `CCOC(=O)c1cc(COc2ccnc3c(C(F)(F)F)cccc23)on1`, for which the minimum inhibitory concentration (MIC) was determined as 10.6 µM (≈ 3.88 µg/mL) in assay [1] and 56.6 µM (≈ 20.7 µg/mL) in assay [2]. Further, in the assay with Vero (setting [7]), the IC50 is over 128 µM.

On to `CCOC(=O)c1cc(COc2cc(C(F)(F)F)nc3c(F)ccc(F)c23)on1`, for which the MIC in assay [1] was determined as 41.2 µM (≈ 16.6 µg/mL); in assay [2], 52.8 µM (≈ 21.2 µg/mL).

Turning to `CCOC(=O)c1cc(COc2cc(C(F)(F)F)nc3c(OC(F)(F)F)cccc23)on1`, the minimum inhibitory concentration (MIC) came out at 2.6 µM (≈ 1.17 µg/mL) in assay [1] and 7 µM (≈ 3.15 µg/mL) in assay [2]. The compound also registered an IC50 with Vero (setting [7]) of over 128 µM.

`CCOC(=O)c1cc(COc2cc(C(F)(F)F)nc3c(F)cc(F)cc23)on1` registered a minimum inhibitory concentration (MIC) in assay [1] of 14.6 µM (≈ 5.87 µg/mL).

For `CCOC(=O)c1cc(CCOc2cc(C(F)(F)F)nc3c(C(F)(F)F)cccc23)on1`, the MIC in assay [1] stood at 3.4 µM (≈ 1.52 µg/mL); in assay [2], 9.9 µM (≈ 4.44 µg/mL). Besides, the IC50 in the assay on Vero (setting [7]) is over 128 µM.

In assay [1], `CCOC(=O)c1cc(COc2cc(C(F)(F)F)nc3cc(C(F)(F)F)ccc23)on1` displayed an MIC of 1.3 µM (≈ 0.565 µg/mL). For the same compound, the IC50 with Vero (setting [7]) is over 128 µM.

As for `CCOC(=O)c1cc(COc2cc(C(F)(F)F)nc3ccc(C(F)(F)F)cc23)on1`, the values for the MIC in assay [1] and in assay [2] were 3.7 µM (≈ 1.61 µg/mL) and 7.6 µM (≈ 3.3 µg/mL), respectively. The same compound had an IC50 in the assay on Vero (setting [7]) of over 128 µM. Besides, in assay [3], the Ratio amounted to 2.

For the compound `CCOC(=O)C1=NOC(COc2cc(C(F)(F)F)nc3c(C(F)(F)F)cccc23)C1` (configuration not stated), the lowest concentration to inhibit growth in assay [1] (MIC) was 22.2 µM (≈ 9.69 µg/mL). Besides, the IC50 in the assay on Vero (setting [7]) is over 128 µM.

As for `FC(F)(F)c1cc(OCc2nnn[nH]2)c2cccc(C(F)(F)F)c2n1`, the MIC in assay [1] was over 128 µM.

Take `CCOC(=O)c1cccc(COc2cc(C(F)(F)F)nc3c(C(F)(F)F)cccc23)n1`: the MIC in assay [1] is over 128 µM.

As to `CCOC(=O)c1coc(COc2cc(C(F)(F)F)nc3c(C(F)(F)F)cccc23)n1`, in assay [1], the MIC is over 128 µM.

For `NNC(=O)c1ccncc1` [ISONIAZID], the minimum inhibitory concentration (MIC) is 0.5 µM (≈ 0.0686 µg/mL) in assay [1] and over 128 µM in assay [2]. The compound also showed a half-inhibitory concentration (IC50) in the assay with Vero (setting [7]) of over 128 µM.

In assay [6], `OC(c1cc(C(F)(F)F)nc2c(C(F)(F)F)cccc12)C1CCCCN1` (configuration not stated) [MEFLOQUINE] yielded an MIC of 13 µM (≈ 4.92 µg/mL).

As to `CO[C@H]1/C=C/O[C@@]2(C)Oc3c(C)c(O)c4c(O)c(c(/C=N/N5CCN(C)CC5)c(O)c4c3C2=O)NC(=O)/C(C)=C\C=C\[C@H](C)[C@H](O)[C@@H](C)[C@@H](O)[C@@H](C)[C@H](OC(C)=O)[C@@H]1C` [RIFAMPIN], the MIC is 0.1 µM (≈ 0.0823 µg/mL) in assay [1] and 1.9 µM (≈ 1.56 µg/mL) in assay [2]. Moreover, the IC50 with Vero (setting [7]) and with Vero (vero) was 127 µM throughout.

As for `CN[C@@H]1[C@H](O[C@H]2[C@H](O[C@H]3[C@H](O)[C@@H](O)[C@H](N=C(N)N)[C@@H](O)[C@@H]3N=C(N)N)O[C@@H](C)[C@]2(O)C=O)O[C@@H](CO)[C@H](O)[C@H]1O` [STREPTOMYCIN], the MIC in assay [1] came out at 0.3 µM (≈ 0.174 µg/mL).

The values are drawn from ChEMBL document CHEMBL1153363, “Structure-activity relationships for a series of quinoline-based compounds active against replicating and nonreplicating Mycobacterium tuberculosis” (J Med Chem, 2009).
